Assay outcomes from PubChem BioAssay.
Sampled rows, rich in hits. Any-hit rate of the full collection: about 5.1%.
NF-kB neuron act: NF-kB expression increase, human neuronal cells. NF-kB reporter expression; stronger effect = higher value. fold change at 12.5 µM. 1.6% of 190,000 active. AID 1239; in the data active = fold change above about 3.3
STAT1 blocker: reduces IFN-gamma driven STAT1 reporter signal | NIH 3T3 STAT1-luciferase reporter, luminescence | inhibition, % at 5.5 µM | 0.35% of 200,000 active;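 active = inhibition above a set limit, the mean inhibition across all tested compounds plus 3 SD, cut at about 34% in these data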;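 note: 0% = IFN-gamma with DMSO and 100% = IFN-gamma with 300 µM nifuroxazide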
STAT3 act: STAT3 signaling activation; activation (% of control), % at 5.6 µM; U3A cells, IL-6 STAT3-luciferase reporter, luminescence; 100% = signal with IL-6 EC80 alone; AID 871; 0.91% of 190,000 active;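 active = activation above the screen-wide mean of compound activation plus 3 SD, cut at about 130% in these data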;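 note: 0% = background luminescence of wells with medium and substrate only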
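Material: human STAT1-deficient U3A cells with stable STAT3-luciferase reporter / Probe or stimulus: IL-6 stimulus at 33 ng/mL final / Schedule: 1 h compound pre-exposure, 6 h IL-6 stimulation, 37 °C / Technique: luminescence / Read-out basis: percent of IL-6-only median luminescence / Control set: IL-6-only high control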
APP 5'UTR act: activates APP 5'UTR luciferase reporter | SH-SY5Y APP 5'UTR luciferase reporter, luminescence; zero percent = DMSO vehicle wells | activation, % at 2 µM | 1% of 190,000 active;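 active = activation above a set limit, based on mean plus 3 SD of controls, cut at about 140% in these data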
STAT1 activator: activators of IFN-gamma induced STAT1 signaling | NIH 3T3 STAT1-luciferase reporter, luminescence; 100% = IFN-gamma alone, no compound | activation (% of control), % at 5.5 µM | 2.6% of 200,000 active | AID 932;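 active = activation above the screen-wide mean activation plus 3 SD, cut at about 130% in these data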;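 note: raw ratio to IFN-gamma control signal so 100% means no change and 0% no light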
STAT3 inh: reduces IL-6 driven STAT3 reporter signal; U3A cells, IL-6 STAT3-luciferase reporter, luminescence; host cell line lacks STAT1; inhibition, % at 5.5 µM; AID 862; 0.89% of 190,000 active;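 active = inhibition above the mean inhibition across all screened compounds plus 3 SD, cut at about 44% in these data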;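 note: 0% = DMSO only wells and 100% = 100 µM nifuroxazide control wells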
Numbers without * were called inactive; / = not tested or not shown.

SMILES | NF-kB neuron act | STAT1 blocker | STAT3 act | APP 5'UTR act | STAT1 activator | STAT3 inh
O=C(CN1CCN(c2ccccc2F)CC1)NC(=O)NCc1ccccc1 | 1.38 | -4.0 | 102.0 | -5.8 | 101.7 | 4.1
CCOc1ccccc1NC(=O)NC(=O)N(C)S(=O)(=O)c1ccc(C)cc1 | 0.96 | 4.7 | 102.7 | 4.0 | 95.5 | 1.7
Cc1ccc(NC2c3ncccc3C(=O)N2Cc2ccco2)c(C)c1 (stereo not given) | 1.05 | -6.1 | 111.0 | 8.0 | 104.3 | -11.8
CC(CNc1ccccc1O)C(=O)O (stereo not given) | 1.14 | -7.2 | 103.8 | 17.3 | 106.3 | -1.6
O=[N+]([O-])c1cccc(-c2csc(Nc3ccccc3)n2)c1 | 2.62 | -48.9 | 147.3* | 83.4 | 143.2* | -45.6
CCOc1ccc(NC(=O)CCC(=O)NNC(=O)c2ccco2)cc1 | 1.04 | -3.6 | 111.4 | 2.6 | 104.0 | -10.8
COC(=O)c1ccccc1NC(=O)COc1ccc(S(=O)(=O)NC(C)C)cc1 | 0.61 | 1.2 | 95.3 | 0.1 | 97.0 | 12.2
C=CCSC(=C(C#N)C#N)c1cc2c([nH]1)CCCC2 | 7.35* | 5.9 | 87.5 | 15.8 | 94.6 | 16.7
C#CCOC(=O)c1ccc(-n2cncn2)nc1 | 1.32 | 4.8 | 85.7 | 9.2 | 95.7 | 21.8
CCCC1(C(=O)OCC)NC(c2ccco2)C2C(=O)N(C)C(=O)C21 (stereo not given) | 1.23 | -0.9 | 98.0 | -0.3 | 100.5 | 9.8
O=C(CN1CCCc2ccccc21)NCCc1ccc(F)cc1 | 0.92 | 9.6 | 109.6 | 19.1 | 90.0 | -7.9
CCCCNC(=O)[C@H](CSCc1ccccc1)N1Cc2ccccc2C1=O | 1.04 | 11.1 | 101.8 | 11.5 | 89.9 | -2.2
CNC(=O)NC(=O)C(C)OC(=O)c1oc2ccccc2c1CSc1ccc(Cl)cc1 (stereo not given) | 0.95 | -7.0 | 97.4 | 2.2 | 106.1 | 5.8
Nc1nc(SCC(=O)NCCC(c2ccccc2)c2ccccc2)n[nH]1 | 1.07 | -2.6 | 100.2 | 0.3 | 102.4 | 3.3
Fc1ccccc1/C=N/Nc1ncnc2nc[nH]c12 | 1.81 | -41.0 | 89.2 | 44.8 | 137.2* | 12.4
CCCOc1ccc(/C=N/Nc2ccccc2[N+](=O)[O-])c(O)c1 | 0.86 | -12.6 | 92.4 | 172.7* | 111.1 | 12.5
Cc1cc(C(=O)CSc2nnc(-c3ccccc3F)o2)c(C)n1Cc1cccs1 | 0.83 | 10.8 | 97.1 | 13.6 | 90.2 | 6.4
C/C(CC(=O)Nc1cc(C)cc(C)c1)=N\NC(=O)c1ccccn1 | 1.33 | -11.4 | 91.3 | 107.0 | 110.9 | 9.2
CCc1ccc(/C=N\NC(=O)c2ccc(Br)o2)s1 | 2.92 | -48.9 | 108.9 | 49.9 | 146.0* | -12.7
CC(=O)NCCOc1ccc2oc3ccccc3c2c1 | 2.16 | -32.6 | 98.0 | 17.2 | 130.1* | 6.5
COc1ccc2[nH]c3nc(SC(C)C)nnc3c2c1 | 5.07* | 16.2 | 87.2 | 184.6* | 85.5 | 22.4
O=C(/C=C/c1ccccc1)N1CCC(c2ccccc2)C1 (stereo not given) | 4.44* | -42.3 | 105.1 | 140.7* | 137.2* | -3.2
Cc1ccc(C(=O)Nc2ccc(Br)c(C(F)(F)F)c2)cc1 | 3.19 | -47.4 | 97.6 | 108.5 | 143.2* | 3.4
CC(C)(C)NC(=O)C[n+]1ccc(C(N)=O)cc1 | 6.24* | 7.5 | 101.7 | 5.8 | 92.0 | -0.4
Cc1ccc(C2=Nc3ccccc3N=C(C(Cl)Cl)C2)cc1 | 3.99* | 8.6 | 83.8 | 109.3 | 91.1 | 21.4
SMILES | NF-kB neuron act | STAT1 blocker | STAT3 act | APP 5'UTR act | STAT1 activator | STAT3 inh
CN(C)/C=N/c1nc2ccc3c(c2s1)CCCC3 | / | -43.2 | 106.5 | 102.4 | 139.4* | 0.0
COc1ccc(/C=C/c2ccncc2)cc1 | 1.92 | -47.9 | 86.9 | 49.2 | 143.8* | 18.6
O=C(Cc1ccccc1)Nc1ccc(NC(=O)c2ccco2)nc1 | 1.9 | -39.8 | 97.9 | 34.1 | 136.0* | 3.2
O=C(Nc1ccc(-c2nnc(-c3ccccc3)o2)cc1)C(F)(F)F | 1.89 | -15.0 | 103.8 | 20.6 | 113.6 | 1.3
O=C(Cn1c(=O)oc2ccccc21)N1CCOCC1 | 1 | -0.1 | 105.9 | -0.1 | 98.8 | 1.2
Cc1csc(SCC(=O)Nc2ccc3c(c2)OCCO3)n1 | 1.65 | -38.7 | 93.0 | 36.8 | 132.2* | 13.1
CC(=O)N1CC=CC1(C)C(=O)O (stereo not given) | 1.08 | -1.7 | 97.0 | -3.6 | 101.6 | 0.7
CCOC(=O)c1c(C)[nH]c(C(=O)COC(=O)CNC(=O)c2ccccc2Cl)c1C | 2.53 | -35.6 | 110.9 | 37.2 | 132.5* | -14.6
N/C(=N\OC(=O)c1cccc2ccccc12)c1cccnc1 | 1.9 | -32.7 | 135.6* | 63.1 | 128.2 | -39.2
CSc1ccc(/C=N/NC(=O)CN2CCN(Cc3ccc(C)cc3)CC2)cc1 | 1.34 | 2.3 | 96.7 | 6.3 | 97.9 | -0.3
Cn1nnc(-c2ccc(OCc3ccccc3F)cc2)n1 | 7.83* | -23.9 | 80.1 | 138.2* | 122.1 | 27.9
C=CCNC(=O)c1c(Cl)cnn1-c1ccc(C)cc1 | 3.24 | -45.3 | 101.2 | 103.9 | 138.7* | 3.7
Clc1ccc(C2=Nn3c(nnc3-c3cccs3)SC2)cc1 | 1.19 | -1.7 | 84.4 | -4.6 | 97.6 | 20.6
CC(=O)c1cccc(NC(=S)NC(=O)C(C)C)c1 | 1.08 | -6.0 | 100.2 | -1.7 | 105.3 | 1.3
Cc1nn(-c2ccccc2)c(N)c1N=Nc1ccc2ccccc2c1 | 3.9* | -44.0 | 107.3 | 75.9 | 140.2* | 0.8
Cc1cccc(OCC(=O)N2CCC(c3ccccc3)C2)c1 (stereo not given) | 2.2 | -22.4 | 103.2 | 130.6 | 120.6 | -1.2
CC(=O)c1ccc(NC(=O)c2noc3c2CCC3)cc1 | 4.85* | 52.6* | 45.7 | 138.3* | 50.5 | 66.5*
COc1ccccc1OCCCC(=O)Nc1nccs1 | 1.6 | -39.8 | 105.7 | 75.3 | 133.5* | -0.6
COC(=O)CCC(=O)Nc1ccc(N=Nc2ccccc2)cc1 | 2.64 | -36.8 | 94.5 | 54.3 | 132.8* | 17.1
COc1ccc2c(c1)CCc1sc(NC(=O)c3ccco3)nc1-2 | 1.75 | -29.8 | 99.1 | 18.9 | 126.9 | 9.9
COC(=O)N(C)c1nc2ccccc2s1 | 1.29 | -12.9 | 87.4 | 17.4 | 111.7 | 18.3
COc1ccc(-c2csc(N(C)C(=O)c3cccs3)n2)cc1 | 1.48 | -36.2 | 91.5 | 72.9 | 131.2* | 13.2
COc1ccc(-c2noc(CCC(=O)O)n2)cc1 | 1.09 | -8.7 | 93.7 | 12.0 | 107.9 | 15.1
CN1C=CC(=C2C(=O)c3ccccc3C2=O)C=C1 | 3.59* | -19.7 | 68.1 | 101.6 | 118.0 | 42.1
CC1Cc2ccccc2N1C(=S)NC(=O)c1ccco1 (stereo not given) | 0.99 | -4.2 | 101.1 | -0.6 | 100.8 | 3.4
N/C(=N\OC(=O)c1ccc(Br)o1)c1ccccn1 | 3.68* | -24.1 | 96.2 | 149.2* | 119.0 | 9.3
Brc1ccc(-c2cnc(-c3cccs3)o2)cc1 | 2.7 | -46.9 | 101.5 | 88.5 | 142.7* | 3.2
CCOC(=O)c1c(C)[nH]c(C)c1C(=O)COC(=O)CNC(=O)C1CCCCC1 | 1.07 | -3.9 | 107.3 | -20.7 | 102.0 | -6.2
CCOc1ccc(-c2noc(-c3cccnc3)n2)cc1OC | 1.08 | -29.0 | 93.7 | 3.9 | 126.6 | 9.9
